# According to ChEMBL document CHEMBL3421623 (J Med Chem, 2015):
# Key:
# Aromatase = molecular target: T1, Aromatase (Homo sapiens, UniProt P11511); assay: Inhibition of human recombinant aromatase using 7-methoxy-trifluoromethylcoumarin as substrate assessed as formation of fluorescent metabolite after 30 mins by fluorescence assay
# T1 sequence (P11511 whole entry): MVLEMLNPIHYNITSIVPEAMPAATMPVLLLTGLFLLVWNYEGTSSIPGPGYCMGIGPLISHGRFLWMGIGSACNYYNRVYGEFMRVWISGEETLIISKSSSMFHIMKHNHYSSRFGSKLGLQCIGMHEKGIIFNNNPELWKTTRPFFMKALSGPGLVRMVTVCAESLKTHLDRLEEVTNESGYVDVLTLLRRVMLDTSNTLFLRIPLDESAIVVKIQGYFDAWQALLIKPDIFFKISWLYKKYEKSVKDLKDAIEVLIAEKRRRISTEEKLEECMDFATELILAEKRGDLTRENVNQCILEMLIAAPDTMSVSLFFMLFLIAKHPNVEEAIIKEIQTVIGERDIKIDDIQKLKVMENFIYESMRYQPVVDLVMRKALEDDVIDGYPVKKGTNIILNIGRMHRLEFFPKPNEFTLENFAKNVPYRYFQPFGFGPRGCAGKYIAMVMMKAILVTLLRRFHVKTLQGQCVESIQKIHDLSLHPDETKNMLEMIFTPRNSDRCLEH
# In short: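 Recombinant human CYP19 with MFC substrate, converted to fluorescent HFC, in 0.1 M potassium phosphate pH 7.4. NADPH-regenerating mix (NADP⁺, MgCl₂, glucose-6-phosphate, G6PDH); compound prewarmed 10 min at 37 °C, then 30 min reaction stopped with Tris base in acetonitrile. Activity as % of vehicle control; IC50 from one-site competition fit; Ki from Lineweaver–Burk data by nonlinear regression.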
# Cytochrome P450 3A4 = Cytochrome P450 3A4 (Homo sapiens, UniProt P08684); assay: Inhibition of human recombinant CYP3A4 assessed as metabolism of 7-benzyloxy-4-trifluoromethylcoumarin to HFC after 30 mins by fluorescence assay; type: ADME
# Sequence of Cytochrome P450 3A4 (P08684 whole entry): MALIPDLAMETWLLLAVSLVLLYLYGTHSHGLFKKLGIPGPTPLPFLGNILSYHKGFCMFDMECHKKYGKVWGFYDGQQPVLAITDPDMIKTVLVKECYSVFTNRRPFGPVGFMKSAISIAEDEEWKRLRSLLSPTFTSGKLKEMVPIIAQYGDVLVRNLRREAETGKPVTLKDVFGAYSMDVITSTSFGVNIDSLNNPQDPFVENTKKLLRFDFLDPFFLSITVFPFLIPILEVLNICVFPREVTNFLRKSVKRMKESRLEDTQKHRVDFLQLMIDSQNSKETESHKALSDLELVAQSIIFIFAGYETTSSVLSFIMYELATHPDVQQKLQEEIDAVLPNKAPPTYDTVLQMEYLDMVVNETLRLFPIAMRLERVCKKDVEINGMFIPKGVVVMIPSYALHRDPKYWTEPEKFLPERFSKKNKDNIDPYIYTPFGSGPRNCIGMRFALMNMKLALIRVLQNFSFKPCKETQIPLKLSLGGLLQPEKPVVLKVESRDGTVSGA
# Cytochrome P450 2D6 = Cytochrome P450 2D6 (Homo sapiens, UniProt P10635); assay: Inhibition of human recombinant CYP2D6 after 30 mins by fluorescence assay; type: ADME
# Sequence of Cytochrome P450 2D6 (P10635 whole entry): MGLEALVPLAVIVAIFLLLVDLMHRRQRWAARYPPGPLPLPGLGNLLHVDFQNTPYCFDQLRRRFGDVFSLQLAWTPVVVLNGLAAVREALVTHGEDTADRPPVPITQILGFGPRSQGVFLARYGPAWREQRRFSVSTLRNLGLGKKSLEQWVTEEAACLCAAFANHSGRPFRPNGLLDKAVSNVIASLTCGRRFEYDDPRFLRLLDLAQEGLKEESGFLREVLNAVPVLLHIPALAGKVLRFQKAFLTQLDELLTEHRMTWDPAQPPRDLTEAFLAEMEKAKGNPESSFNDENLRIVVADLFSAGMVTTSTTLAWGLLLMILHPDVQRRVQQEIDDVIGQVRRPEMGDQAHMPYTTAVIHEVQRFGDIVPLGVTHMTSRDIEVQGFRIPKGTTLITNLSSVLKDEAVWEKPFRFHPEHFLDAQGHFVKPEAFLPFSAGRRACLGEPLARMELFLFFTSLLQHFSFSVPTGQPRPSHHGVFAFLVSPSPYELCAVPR
# Cytochrome P450 3A5 = Cytochrome P450 3A5 (Homo sapiens, UniProt P20815); assay: Inhibition of human recombinant CYP3A5 assessed as metabolism of 7-benzyloxy-4-trifluoromethylcoumarin to HFC after 30 mins by fluorescence assay; type: ADME
# Sequence of Cytochrome P450 3A5 (P20815 whole entry): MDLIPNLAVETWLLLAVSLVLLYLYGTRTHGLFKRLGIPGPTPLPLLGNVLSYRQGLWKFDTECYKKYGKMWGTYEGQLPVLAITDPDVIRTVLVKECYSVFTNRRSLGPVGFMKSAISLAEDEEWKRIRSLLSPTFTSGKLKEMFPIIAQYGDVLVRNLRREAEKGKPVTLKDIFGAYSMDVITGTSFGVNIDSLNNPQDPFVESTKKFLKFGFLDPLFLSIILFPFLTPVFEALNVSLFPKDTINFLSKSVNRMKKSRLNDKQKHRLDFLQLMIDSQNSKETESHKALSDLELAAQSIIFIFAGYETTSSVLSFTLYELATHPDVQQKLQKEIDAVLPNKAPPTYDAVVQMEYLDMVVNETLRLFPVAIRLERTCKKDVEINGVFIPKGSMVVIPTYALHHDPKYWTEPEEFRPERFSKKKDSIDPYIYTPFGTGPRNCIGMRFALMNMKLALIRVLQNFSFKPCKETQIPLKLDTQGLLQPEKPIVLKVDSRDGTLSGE
# [1] = molecular target: T2, Estrogen receptor (Homo sapiens) (UniProt P03372); assay: Antiestrogenic effect at estrogen receptor in human MCF7 cells assessed as inhibition of E2-induced progesterone receptor mRNA expression at 1000 nM after 24 hrs by real time quantitative PCR; type: cell-based; set-up: scale not given: the % may be the effect or the level left
# T2 sequence (whole entry): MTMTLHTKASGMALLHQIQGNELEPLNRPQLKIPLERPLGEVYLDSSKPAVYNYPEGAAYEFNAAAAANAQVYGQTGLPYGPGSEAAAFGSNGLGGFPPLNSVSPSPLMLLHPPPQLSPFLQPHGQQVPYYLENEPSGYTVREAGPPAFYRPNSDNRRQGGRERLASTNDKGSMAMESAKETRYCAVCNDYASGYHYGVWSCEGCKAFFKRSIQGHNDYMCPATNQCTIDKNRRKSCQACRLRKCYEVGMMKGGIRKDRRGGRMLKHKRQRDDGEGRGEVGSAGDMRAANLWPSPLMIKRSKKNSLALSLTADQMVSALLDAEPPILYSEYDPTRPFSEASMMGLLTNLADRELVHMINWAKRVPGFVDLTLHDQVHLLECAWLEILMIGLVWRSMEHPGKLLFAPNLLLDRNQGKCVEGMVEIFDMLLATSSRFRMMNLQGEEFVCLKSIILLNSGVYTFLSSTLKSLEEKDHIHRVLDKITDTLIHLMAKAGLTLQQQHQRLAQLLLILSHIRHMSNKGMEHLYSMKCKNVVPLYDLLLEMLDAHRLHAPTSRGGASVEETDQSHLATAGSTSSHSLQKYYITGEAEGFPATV
# In short: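 MCF-7 cells (10⁵/well) grown in MEM + 10% FBS at 37 °C, 5% CO₂, then preconditioned 72 h in charcoal-stripped FBS. Treated 24 h with 1 μM compound or vehicle (0.1% methanol) plus 10 nM E2 in MEM/10% charcoal-stripped FBS. PGR mRNA extracted after genomic DNA removal and quantified by qPCR (40 cycles, Ct). Reported as % of E2-alone expression (100%); 1 μM endoxifen as positive control.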
# Estrogen receptor beta = Estrogen receptor beta (Homo sapiens, UniProt Q92731); assay: Displacement of fluorescein-labeled ES2 from human recombinant ERbeta receptor after 2 hrs by fluorescence polarization assay
# Sequence of Estrogen receptor beta (Q92731 whole entry): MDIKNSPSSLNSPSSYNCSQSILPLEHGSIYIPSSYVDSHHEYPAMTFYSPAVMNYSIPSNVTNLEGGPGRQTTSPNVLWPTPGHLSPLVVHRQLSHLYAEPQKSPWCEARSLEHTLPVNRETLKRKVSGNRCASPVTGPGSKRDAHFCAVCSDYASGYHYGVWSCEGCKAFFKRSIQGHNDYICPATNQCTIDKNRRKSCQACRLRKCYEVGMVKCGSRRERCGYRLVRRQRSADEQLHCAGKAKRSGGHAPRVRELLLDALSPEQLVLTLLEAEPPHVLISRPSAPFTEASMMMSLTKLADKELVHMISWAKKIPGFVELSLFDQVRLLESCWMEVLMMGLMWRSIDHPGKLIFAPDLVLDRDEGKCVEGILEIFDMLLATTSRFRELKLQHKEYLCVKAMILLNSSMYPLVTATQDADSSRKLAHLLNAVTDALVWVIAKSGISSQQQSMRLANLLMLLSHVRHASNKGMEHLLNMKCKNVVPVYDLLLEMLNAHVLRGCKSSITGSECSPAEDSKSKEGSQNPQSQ
# In short: (§1)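 Fluorescence polarization competition. Compound in methanol or DMSO mixed with ES2 screening buffer (100 mM potassium phosphate, 100 μg/mL BGG, 0.02% NaN₃). Preformed complex added to final 9 nM ES2 with 30 nM ER-α or 20 nM ER-β. Polarization expressed as % of vehicle control; EC50 from one-site competition fit.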
# Cytochrome P450 2A6 = molecular target: T3, Cytochrome P450 2A6 (Homo sapiens, UniProt P11509); assay: Inhibition of human recombinant CYP2A6 assessed as metabolism of coumarin to 7-hydroxycoumarin after 30 mins by fluorescence assay; type: ADME
# T3 sequence (P11509 whole entry): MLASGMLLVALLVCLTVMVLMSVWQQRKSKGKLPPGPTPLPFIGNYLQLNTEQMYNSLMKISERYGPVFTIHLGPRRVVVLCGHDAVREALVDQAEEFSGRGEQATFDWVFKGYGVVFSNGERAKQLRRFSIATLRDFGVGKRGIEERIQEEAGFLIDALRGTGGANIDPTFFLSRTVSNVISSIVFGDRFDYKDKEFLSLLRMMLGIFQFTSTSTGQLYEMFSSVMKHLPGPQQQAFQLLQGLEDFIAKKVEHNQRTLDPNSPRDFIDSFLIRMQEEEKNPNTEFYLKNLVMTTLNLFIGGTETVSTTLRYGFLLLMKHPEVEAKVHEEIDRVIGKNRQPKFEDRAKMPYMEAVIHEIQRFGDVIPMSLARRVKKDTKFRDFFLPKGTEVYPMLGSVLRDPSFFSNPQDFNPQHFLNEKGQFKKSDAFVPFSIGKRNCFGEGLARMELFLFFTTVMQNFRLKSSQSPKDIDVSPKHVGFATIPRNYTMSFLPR
# Cytochrome P450 1A2 = molecular target: T4, Cytochrome P450 1A2 (Homo sapiens, UniProt P05177); assay: Inhibition of human recombinant CYP1A2 assessed as metabolism of 3-cyano-7-ethoxycoumarin after 30 mins by fluorescence assay; type: ADME
# T4 sequence (P05177 whole entry): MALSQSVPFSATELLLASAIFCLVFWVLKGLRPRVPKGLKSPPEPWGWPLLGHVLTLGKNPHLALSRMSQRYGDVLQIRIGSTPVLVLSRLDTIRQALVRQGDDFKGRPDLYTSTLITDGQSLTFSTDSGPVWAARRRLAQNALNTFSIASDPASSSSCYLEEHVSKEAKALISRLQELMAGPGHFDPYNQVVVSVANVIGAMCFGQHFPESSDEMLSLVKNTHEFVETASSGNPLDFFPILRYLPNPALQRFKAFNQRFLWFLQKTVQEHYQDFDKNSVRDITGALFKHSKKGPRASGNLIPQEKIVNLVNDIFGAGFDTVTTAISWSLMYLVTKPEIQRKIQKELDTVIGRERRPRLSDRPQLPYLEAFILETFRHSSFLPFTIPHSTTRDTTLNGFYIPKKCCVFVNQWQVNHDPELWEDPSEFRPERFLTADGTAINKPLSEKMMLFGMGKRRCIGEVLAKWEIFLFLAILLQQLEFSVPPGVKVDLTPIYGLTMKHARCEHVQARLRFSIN
# Estrogen receptor = molecular target: T5, Estrogen receptor (Homo sapiens, UniProt P03372); assay: Displacement of fluorescein-labeled ES2 from human recombinant ERalpha receptor after 2 hrs by fluorescence polarization assay; in short: as §1
# T5 sequence (P03372 whole entry): T2 sequence (whole entry)
smiles,measurement,setting,value
CC/C(=C(/c1ccc(O)cc1)c1ccc(OCCN)cc1)c1ccc(O)cc1 (mixture of isomers),IC50,Aromatase,45 nM
same,IC50,Cytochrome P450 3A4,1880 nM
same,Ki,Cytochrome P450 3A4,1640 nM
same,IC50,Cytochrome P450 2D6,3600 nM
same,Ki,Cytochrome P450 2D6; read-out: Ki,423 nM
same,IC50,Cytochrome P450 3A5,556 nM
same,Ki,Cytochrome P450 3A5,855 nM
same,Activity,[1],14%
same,EC50,Estrogen receptor beta,9.5 nM
same,Ki,Cytochrome P450 2A6,710 nM
same,IC50,Cytochrome P450 1A2,207 nM
same,Ki,Cytochrome P450 1A2,56 nM
same,EC50,Estrogen receptor,15 nM
